This note sets out measurements from ChEMBL document CHEMBL1250485, “Synthesis and activity of endomorphin-2 and morphiceptin analogues with proline surrogates in position 2” (Eur J Med Chem, 2010).

Where a SMILES comes first, the peptide text is derived from it. [ ]: non-standard residue; d: D form. d(β3hP) = O=C(O)C[C@H]1CCCN1; β3hP = O=C(O)C[C@@H]1CCCN1

Assay type in all cases: functional, tissue-based
The target in test [1] is Mu-type opioid receptor (Cavia porcellus, UniProt P97266). The experiment in a line: Agonist activity at mu opioid receptor in guinea pig ileum assessed as inhibition of electrically-stimulated muscle contraction. The method, boiled down:
(§1)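 Isolated tissue bioassays used MVD for line 1 and GPI/LMMP for […]. IC50 is the mean of at least four experiments, obtained by nonlinear least-squares fitting to the Hill equation.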

For test [2], the target named is Delta-type opioid receptor (Mus musculus, UniProt P32300). Put plainly: Agonist activity at delta opioid receptor in mouse vas deferens assessed as inhibition of electrically-stimulated muscle contraction. The essentials:
as §1

Test [3] addresses Delta-type opioid receptor (Mus musculus) (UniProt P32300). Put plainly: Agonist activity at delta opioid receptor in mouse vas deferens assessed as inhibition of electrically-stimulated muscle contraction at 1 uM.

Chain of Delta-type opioid receptor (P32300 whole entry): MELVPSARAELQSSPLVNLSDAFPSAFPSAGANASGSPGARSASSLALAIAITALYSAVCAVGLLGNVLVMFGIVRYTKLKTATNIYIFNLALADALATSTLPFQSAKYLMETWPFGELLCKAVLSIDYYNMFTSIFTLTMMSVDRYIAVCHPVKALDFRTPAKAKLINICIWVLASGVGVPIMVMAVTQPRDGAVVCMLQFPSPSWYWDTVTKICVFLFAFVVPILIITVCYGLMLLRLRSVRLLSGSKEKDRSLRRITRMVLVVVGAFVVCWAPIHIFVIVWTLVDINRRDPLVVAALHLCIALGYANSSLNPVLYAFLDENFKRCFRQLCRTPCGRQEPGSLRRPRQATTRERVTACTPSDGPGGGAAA
Chain of Mu-type opioid receptor (P97266 whole entry): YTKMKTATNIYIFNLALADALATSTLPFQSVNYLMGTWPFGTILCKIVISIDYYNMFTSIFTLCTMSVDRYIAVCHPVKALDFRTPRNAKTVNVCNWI
Chain of Delta-type opioid receptor (Mus musculus) (P32300 whole entry): as the sequence (P32300 whole entry) above

With `NC(=O)[C@H](Cc1ccccc1)NC(=O)[C@H](Cc1ccccc1)NS(=O)(=O)[C@@H]1CCN(C(=O)[C@@H](N)Cc2ccc(O)cc2)C1`, the half-inhibitory concentration (IC50) (commonly the point on the concentration scale where inhibition reaches its midpoint) turned out to be 220 nM in test [1] and 390 nM in test [2].
For `NC(=O)[C@H](Cc1ccccc1)NC(=O)[C@H](Cc1ccccc1)NC(=O)C[C@H]1CCCN1C(=O)[C@@H](N)Cc1ccc(O)cc1` the same measures were 420 nM and 1900 nM.
The corresponding values for `NC(=O)[C@H](Cc1ccccc1)NC(=O)[C@H](Cc1ccccc1)NS(=O)(=O)[C@H]1CCN(C(=O)[C@@H](N)Cc2ccc(O)cc2)C1` are 260 nM and 530 nM.
The corresponding values for `NC(=O)[C@H]1CCCN1C(=O)[C@H](Cc1ccccc1)NC(=O)C[C@H]1CCCN1C(=O)[C@@H](N)Cc1ccc(O)cc1` (H-Y[d(β3hP)]F[dP]-NH2) are 17 nM and 96 nM.
Regarding `NC(=O)[C@H](Cc1ccccc1)NC(=O)[C@H](Cc1ccccc1)NS(=O)(=O)C[C@@H]1CCCN1C(=O)[C@@H](N)Cc1ccc(O)cc1`, the IC50 worked out at 730 nM in test [1] and 1100 nM in test [2].
Consider `NC(=O)[C@H]1CCCN1C(=O)[C@H](Cc1ccccc1)NC(=O)C[C@@H]1CCCN1C(=O)[C@@H](N)Cc1ccc(O)cc1` (H-Y[β3hP]F[dP]-NH2), for which, in test [1], the IC50 amounted to 1100 nM. In addition, the inhibition (commonly how much of the control response was suppressed) in test [3] came to 33.7%.
`NC(=O)[C@H](Cc1ccccc1)NC(=O)[C@H](Cc1ccccc1)NS(=O)(=O)C[C@H]1CCCN1C(=O)[C@@H](N)Cc1ccc(O)cc1`: the IC50 in test [1] was 2700 nM. In test [3], the inhibition was determined as 36%.
In the case of `NC(=O)[C@H](Cc1ccccc1)NC(=O)[C@H](Cc1ccccc1)NC(=O)C[C@@H]1CCCN1C(=O)[C@@H](N)Cc1ccc(O)cc1`, the concentration for half-maximal inhibition (IC50) in test [1] was determined as 260 nM; in test [2], 1300 nM.
